{
  "source": "paper PMC5200953",
  "about": "(Dalton transactions (Cambridge, England : 2003), 2015)",
  "key": {"[1]": {"tested_on": "sstr2-transfected HCT116 cells", "assay": "Cellular internalization assay", "type": "cell-based"}, "[2]": {"assay": "Biodistribution in mice bearing subcutaneous sstr2-transfected HCT116 tumours", "type": "in vivo", "details": "mouse, n = 4; for tissue uptake at 1 h: 1 h p.i.; for tissue uptake at 4 h: 4 h p.i.; for tissue uptake at 24 h: 24 h p.i.", "procedure,_shortened": "(§1)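 Mice with subcutaneous sstr2-transfected HCT116 tumours received the 64Cu-labelled test conjugate. Activity was measured in blood, liver, kidney, muscle, bone, adrenal, pancreas and tumour at 1, 4 and 24 h p.i. A blocking group received co-administered Y3-TATE, assessed at 4 h p.i. Tumour-to-blood, -muscle, -kidney and -liver ratios were calculated. n = 4 per group; P-values were reported for group comparisons.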"}, "[3]": {"tested_on": "sstr2-transfected HCT116 tumours", "assay": "Biodistribution in mice bearing subcutaneous sstr2-transfected HCT116 tumours", "type": "in vivo", "procedure,_shortened": "as §1"}, "[4]": {"assay": "PET/CT imaging at 2 h p.i. in mice bearing sstr2-transfected HCT116 xenografts", "type": "in vivo", "details": "mouse, tumour, tumour standard uptake value (SUV), n = 2", "procedure,_shortened": "(§2)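 PET/CT imaging was done at 2 h p.i. with the 64Cu-labelled test conjugate. Mice bore subcutaneously implanted sstr2-transfected HCT116 xenografts. The blocked mouse was co-administered Y3-TATE (10 mg/kg). Tumour standard uptake value (SUV) was read from the images.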"}, "[5]": {"tested_on": "sstr2-transfected HCT116 tumours", "assay": "PET/CT imaging at 2 h p.i. in mice bearing sstr2-transfected HCT116 xenografts", "type": "in vivo", "details": "with the exception of kidneys", "procedure,_shortened": "as §2"}},
  "note": "“Also recorded” adds a separate entry of the source.",
  "data": [
    {"compound": "C[C@@H](O)[C@H](NC(=O)[C@@H]1CSSC[C@H](NC(=O)[C@@H](Cc2ccccc2)NC(=O)Cn2cc(CN3CCCN4CCN(CCCN(CP(=O)(O)O)CC4)CC3)nn2)C(=O)N[C@@H](Cc2ccc(O)cc2)C(=O)N[C@H](Cc2c[nH]c3ccccc23)C(=O)N[C@@H](CCCCN)C(=O)N[C@@H]([C@@H](C)O)C(=O)N1)C(=O)O", "note": "(64Cu complex, metal not drawn) [Compound 6]", "values": [
      {"measurement": "internalized", "setting": "[1]; after 4 h, sstr2-transfected HCT116 cells", "value": 38, "unit": "%ID/mg protein"},
      {"measurement": "surface bound, and thus internalized 6, blocked by excess Y3-TATE", "setting": "[1]; cells pre-incubated with excess Y3-TATE, P < 0.0001, n = 3", "value": "More than 95%"},
      {"measurement": "internalization, in words", "setting": "[1]; sstr2-transfected HCT116 cells", "value": "internalized rapidly and specifically; also recorded: quickly bound to the cell surface, and was steadily internalized"},
      {"measurement": "tissue uptake at 1 h", "setting": "[2]; adrenal, Adrenal uptake", "value": "1.14 ± 0.46", "unit": "%ID/g"},
      {"measurement": "tissue uptake at 4 h", "setting": "[2]; adrenal, Adrenal uptake, blocked with co-administration of Y3-TATE", "value": "0.37 ± 0.05", "unit": "%ID/g"},
      {"measurement": "tissue uptake at 4 h", "setting": "[2]; adrenal, Adrenal uptake", "value": "1.24 ± 0.4", "unit": "%ID/g"},
      {"measurement": "tissue uptake at 1 h", "setting": "[2]; blood, Blood uptake", "value": "0.34 ± 0.13", "unit": "%ID/g"},
      {"measurement": "tissue uptake at 4 h", "setting": "[2]; blood, Blood uptake, blocked with co-administration of Y3-TATE", "value": "0.22 ± 0.04", "unit": "%ID/g"},
      {"measurement": "tissue uptake at 4 h", "setting": "[2]; blood, Blood uptake", "value": "0.2 ± 0.03", "unit": "%ID/g"},
      {"measurement": "tissue uptake at 24 h", "setting": "[2]; blood, Blood uptake", "value": "0.15 ± 0.06", "unit": "%ID/g"},
      {"measurement": "tissue uptake at 1 h", "setting": "[2]; bone, Bone uptake", "value": "0.46 ± 0.16", "unit": "%ID/g"},
      {"measurement": "tissue uptake at 4 h", "setting": "[2]; bone, Bone uptake, blocked with co-administration of Y3-TATE", "value": "0.2 ± 0.04", "unit": "%ID/g"},
      {"measurement": "tissue uptake at 4 h", "setting": "[2]; bone, Bone uptake", "value": "0.5 ± 0.24", "unit": "%ID/g"},
      {"measurement": "tissue uptake at 24 h", "setting": "[2]; bone, Bone uptake", "value": "0.35 ± 0.1", "unit": "%ID/g"},
      {"measurement": "tissue uptake at 1 h", "setting": "[2]; kidney, Kidney uptake", "value": "15.9 ± 3.03", "unit": "%ID/g"},
      {"measurement": "tissue uptake at 4 h", "setting": "[2]; kidney, Kidney uptake, blocked with co-administration of Y3-TATE", "value": "16.1 ± 5.03", "unit": "%ID/g"},
      {"measurement": "tissue uptake at 4 h", "setting": "[2]; kidney, Kidney uptake", "value": "21 ± 2.84", "unit": "%ID/g"},
      {"measurement": "tissue uptake at 24 h", "setting": "[2]; kidney, Kidney uptake", "value": "14.7 ± 2.53", "unit": "%ID/g"},
      {"measurement": "tissue uptake at 1 h", "setting": "[2]; liver, Liver uptake", "value": "1.13 ± 0.16", "unit": "%ID/g"},
      {"measurement": "tissue uptake at 4 h", "setting": "[2]; liver, Liver uptake, blocked with co-administration of Y3-TATE", "value": "1.32 ± 0.3", "unit": "%ID/g"},
      {"measurement": "tissue uptake at 4 h", "setting": "[2]; liver, Liver uptake", "value": "1.3 ± 0.1", "unit": "%ID/g"},
      {"measurement": "tissue uptake at 24 h", "setting": "[2]; liver, Liver uptake", "value": "1.05 ± 0.1", "unit": "%ID/g"},
      {"measurement": "tissue uptake at 1 h", "setting": "[2]; muscle, Muscle uptake", "value": "0.22 ± 0.15", "unit": "%ID/g"},
      {"measurement": "tissue uptake at 4 h", "setting": "[2]; muscle, Muscle uptake, blocked with co-administration of Y3-TATE", "value": "0.09 ± 0.03", "unit": "%ID/g"},
      {"measurement": "tissue uptake at 4 h", "setting": "[2]; muscle, Muscle uptake", "value": "0.07 ± 0.02", "unit": "%ID/g"},
      {"measurement": "tissue uptake at 24 h", "setting": "[2]; muscle, Muscle uptake", "value": 0.06, "unit": "%ID/g"},
      {"measurement": "tissue uptake at 1 h", "setting": "[2]; pancreas, Pancreas uptake", "value": "6.71 ± 0.22", "unit": "%ID/g"},
      {"measurement": "tissue uptake at 4 h", "setting": "[2]; pancreas, Pancreas uptake, blocked with co-administration of Y3-TATE", "value": "0.3 ± 0.07", "unit": "%ID/g"},
      {"measurement": "tissue uptake at 4 h", "setting": "[2]; pancreas, Pancreas uptake", "value": "4.41 ± 0.95", "unit": "%ID/g"},
      {"measurement": "tissue uptake at 24 h", "setting": "[2]; pancreas, Pancreas uptake", "value": "1.84 ± 0.64", "unit": "%ID/g"},
      {"measurement": "tissue uptake at 1 h", "setting": "[2]; tumour, Tumour uptake", "value": "4.73 ± 1.17", "unit": "%ID/g"},
      {"measurement": "tissue uptake at 4 h", "setting": "[2]; tumour, Tumour uptake, blocked with co-administration of Y3-TATE", "value": "0.69 ± 0.22", "unit": "%ID/g"},
      {"measurement": "tissue uptake at 4 h", "setting": "[2]; tumour, Tumour uptake", "value": "7.54 ± 1.43", "unit": "%ID/g"},
      {"measurement": "tissue uptake at 24 h", "setting": "[2]; tumour, Tumour uptake", "value": "4.39 ± 1.71", "unit": "%ID/g"},
      {"measurement": "kidney uptake, in words", "setting": "[3]; 1, 4, and 24 h p.i.", "value": "consistently high uptake"},
      {"measurement": "uptake in sstr2-expressing organs (adrenal, pancreas, tumour), in words", "setting": "[3]; 1, 4, and 24 h p.i.", "value": "high tracer uptake"},
      {"measurement": "blocking of tumour uptake by co-administered Y3-TATE", "setting": "[3]; 4 h p.i., P < 0.0001, n = 4", "value": 91, "unit": "%"},
      {"measurement": "blocking of adrenal uptake by co-administered Y3-TATE", "setting": "[3]; 4 h p.i., P = 0.0051, n = 4", "value": 70, "unit": "%"},
      {"measurement": "in vivo stability of the copper complex, in words", "setting": "[3]; inferred from relatively low liver activity", "value": "reasonable in vivo stability"},
      {"measurement": "time of maximum tumour uptake", "setting": "[3]; p.i., n = 4", "value": 4, "unit": "h"},
      {"measurement": "SUV at 2 h", "setting": "[4]", "value": "2.25 ± 0.49", "unit": "SUV"},
      {"measurement": "tumour uptake and contrast by PET/CT, in words", "setting": "[5]", "value": "excellent tumour uptake and contrast"}
    ]}
  ]
}
